Data as given in ChEMBL document CHEMBL4715813, “Allicin-inspired pyridyl disulfides as antimicrobial agents for multidrug-resistant Staphylococcus aureus” (Eur J Med Chem, 2018).
Converted amounts (≈) assume the structure as drawn.

Columns and labels:
Type in all cases: functional
Klebsiella pneumoniae = assay: Antibacterial activity against multidrug-resistant Klebsiella pneumoniae ATCC 700603 assessed as zone of inhibition by disc diffusion method
Enterobacter cloacae = assay: Antibacterial activity against Enterobacter cloacae ATCC 23355 assessed as zone of inhibition by disc diffusion method
Escherichia coli = assay: Antibacterial activity against beta-lactam resistant Escherichia coli BAA 2326 assessed as zone of inhibition by disc diffusion method
Acinetobacter baumannii [1] = assay: Antibacterial activity against multidrug-resistant Acinetobacter baumannii BAA 1605 assessed as zone of inhibition by disc diffusion method
Bacillus anthracis = assay: Antibacterial activity against Bacillus anthracis Sterne 34F2 assessed as zone of inhibition by disc diffusion method
Enterococcus faecium = assay: Antibacterial activity against vancomycin-resistant Enterococcus faecium ATCC 700221 assessed as zone of inhibition by disc diffusion method
Enterococcus faecalis = assay: Antibacterial activity against vancomycin-susceptible Enterococcus faecalis ATCC 29212 assessed as zone of inhibition by disc diffusion method
Staphylococcus aureus [2] = assay: Antibacterial activity against methicillin-susceptible Staphylococcus aureus ATCC 25923 assessed as zone of inhibition by disc diffusion method
Staphylococcus aureus [3] = assay: Antibacterial activity against community acquired methicillin-resistant Staphylococcus aureus BAA 1747 assessed as zone of inhibition by disc diffusion method
Staphylococcus aureus [4] = assay: Antibacterial activity against hospital acquired methicillin-resistant Staphylococcus aureus ATCC 43300 assessed as zone of inhibition by disc diffusion method
Staphylococcus aureus [5] = assay: Antibacterial activity against heterogeneous vancomycin-intermediate resistant Staphylococcus aureus Mu3 ATCC 700698 assessed as zone of inhibition by disc diffusion method
Staphylococcus aureus [6] = assay: Antibacterial activity against vancomycin-intermediate resistant Staphylococcus aureus Mu50 ATCC 700699 assessed as zone of inhibition by disc diffusion method
Staphylococcus aureus [7] = assay: Antibacterial activity against vancomycin-resistant Staphylococcus aureus HIP11714 assessed as zone of inhibition by disc diffusion method
[8] = system: Staphylococcus epidermidis; assay: Antibacterial activity against Staphylococcus epidermidis ATCC 14990 assessed as zone of inhibition by disc diffusion method
Acinetobacter baumannii [9] = assay: Antibacterial activity against Acinetobacter baumannii ATCC 19606 assessed as zone of inhibition by disc diffusion method
Pseudomonas aeruginosa = assay: Antibacterial activity against Pseudomonas aeruginosa ATCC 15422 assessed as zone of inhibition by disc diffusion method
Staphylococcus aureus [10] = assay: Antibacterial activity against methicillin-susceptible Staphylococcus aureus ATCC 25923 assessed as bacterial growth inhibition incubated for 20 hrs by broth dilution method
How it was run: (§1)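 Broth microdilution: 0.5 McFarland suspension from an overnight culture, diluted 1:100 in cation-adjusted Mueller Hinton broth (CAMHB), given serial dilutions of test agent for 20 h at 37 °C. MIC is the lowest concentration with no visible growth.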

Staphylococcus aureus [11] = assay: Antibacterial activity against methicillin-resistant Staphylococcus aureus ATCC 43300 assessed as bacterial growth inhibition incubated for 20 hrs by broth dilution method; how it was run: as §1
Staphylococcus aureus [12] = assay: Antibacterial activity against linezolid-resistant Staphylococcus aureus assessed as bacterial growth inhibition incubated for 20 hrs by broth dilution method; how it was run: as §1
Staphylococcus aureus [13] = assay: Antibacterial activity against heterogeneous vancomycin-intermediate Staphylococcus aureus Mu3 ATCC 700698 assessed as bacterial growth inhibition incubated for 20 hrs by broth dilution method; how it was run: as §1
Staphylococcus aureus [14] = assay: Antibacterial activity against vancomycin-intermediate resistant Staphylococcus aureus Mu50 ATCC 700699 assessed as bacterial growth inhibition incubated for 20 hrs by broth dilution method; how it was run: as §1
Staphylococcus aureus [15] = assay: Antibacterial activity against vancomycin-resistant Staphylococcus aureus HIP11714 assessed as inhibition of bacterial growth incubated for 20 hrs by broth microdilution method; conditions: HIP11714, 20 h; how it was run: as §1
Staphylococcus aureus [16] = assay: Antibacterial activity against vancomycin-intermediate Staphylococcus aureus clinical isolate 12 assessed as bacterial growth inhibition after 20 hrs by broth microdilution assay; how it was run: as §1
Staphylococcus aureus [17] = assay: Antibacterial activity against vancomycin-resistant Staphylococcus aureus clinical isolate 10 assessed as bacterial growth inhibition after 20 hrs by broth microdilution assay; how it was run: as §1

Structure (SMILES) | diameter of the inhibition zone (DIZ) (Klebsiella pneumoniae) [mm] | diameter of the inhibition zone (DIZ) (Enterobacter cloacae) [mm] | diameter of the inhibition zone (DIZ) (Escherichia coli) [mm] | diameter of the inhibition zone (DIZ) (Acinetobacter baumannii [1]) [mm] | diameter of the inhibition zone (DIZ) (Bacillus anthracis) [mm] | diameter of the inhibition zone (DIZ) (Enterococcus faecium) [mm] | diameter of the inhibition zone (DIZ) (Enterococcus faecalis) [mm] | diameter of the inhibition zone (DIZ) (Staphylococcus aureus [2]) [mm] | diameter of the inhibition zone (DIZ) (Staphylococcus aureus [3]) [mm] | diameter of the inhibition zone (DIZ) (Staphylococcus aureus [4]) [mm] | diameter of the inhibition zone (DIZ) (Staphylococcus aureus [5]) [mm] | diameter of the inhibition zone (DIZ) (Staphylococcus aureus [6]) [mm] | diameter of the inhibition zone (DIZ) (Staphylococcus aureus [7]) [mm] | diameter of the inhibition zone (DIZ) [8] [mm] | diameter of the inhibition zone (DIZ) (Acinetobacter baumannii [9]) [mm] | diameter of the inhibition zone (DIZ) (Pseudomonas aeruginosa) [mm] | MIC (Staphylococcus aureus [10]) [µM] | MIC (Staphylococcus aureus [11]) [µM] | MIC (Staphylococcus aureus [12]) [µM] | MIC (Staphylococcus aureus [13]) [µM] | other results
CCCCCSSc1ccccn1 | 0 | 8 | 0 | 0 | >50 | 24 | 23 | 32 | 22 | 21 | 27 | 24 | 22 | >50 | 0 | 0 | 50 (≈ 10.7 µg/mL) | 50 (≈ 10.7 µg/mL) | > 50 | 50 (≈ 10.7 µg/mL) | MIC (Staphylococcus aureus [14]): 50 µM (≈ 10.7 µg/mL); MIC (Staphylococcus aureus [15]): > 50 µM; MIC50 (Staphylococcus aureus [16]): 50 µM (≈ 10.7 µg/mL); MIC90 (Staphylococcus aureus [16]): 50 µM (≈ 10.7 µg/mL); MIC50 (Staphylococcus aureus [17]): 50 µM (≈ 10.7 µg/mL); MIC90 (Staphylococcus aureus [17]): 50 µM (≈ 10.7 µg/mL)
CCCSSc1ccccn1 | 0 | 9 | 0 | 0 | 33 | 0 | 11 | 0 | 0 | 0 | 0 | 0 | 0 | 30 | 12 | 0 |  |  |  |  | 
CCCCCCSSc1ccccn1 | 0 | 8 | 0 | 0 | >50 | 13 | 20 | 47 | 40 | 49 | 45 | >50 | 46 | >50 | 0 | 0 | 25 (≈ 5.68 µg/mL) | 50 (≈ 11.4 µg/mL) | 50 (≈ 11.4 µg/mL) | 50 (≈ 11.4 µg/mL) | MIC (Staphylococcus aureus [14]): 25 µM (≈ 5.68 µg/mL); MIC (Staphylococcus aureus [15]): 50 µM (≈ 11.4 µg/mL); MIC50 (Staphylococcus aureus [16]): 50 µM (≈ 11.4 µg/mL); MIC90 (Staphylococcus aureus [16]): 50 µM (≈ 11.4 µg/mL); MIC50 (Staphylococcus aureus [17]): 50 µM (≈ 11.4 µg/mL); MIC90 (Staphylococcus aureus [17]): 50 µM (≈ 11.4 µg/mL)
c1ccc(CSSc2ccccn2)cc1 | 0 | 0 | 0 | 0 | 38 | 14 | 14 | 26 | 20 | 28 | 19 | 23 | 30 | 38 | 9 | 0 |  |  |  |  | 
CC(C)C(C)SSc1ccccn1 (stereo unspecified) | 0 | 0 | 0 | 0 | 21 | 0 | 0 | 0 | 0 | 0 | 0 | 0 | 0 | 24 | 0 | 0 |  |  |  |  | 
CCSSc1ccccn1 | 0 | 10 | 0 | 12 | 50 | 0 | 15 | 13 | 13 | 12 | 0 | 0 | 0 | 26 | 18 | 0 |  |  |  |  | 
